Our source for the inhibition and Activity values is ChEMBL document CHEMBL4665779, “Novel 2-Substituted 3-Hydroxy-1,6-dimethylpyridin-4(1H)-ones as Dual-Acting Biofilm Inhibitors of Pseudomonas aeruginosa” (J Med Chem, 2020).

The source made the active and inactive calls. The rule behind the calls is not given here.

The test system of assay [1] is Pseudomonas aeruginosa. The assay can be described thus: Inhibition of biofilm formation in multidrug resistant Pseudomonas aeruginosa 1167 at 5 uM relative to control. The class given is functional.
Assay [2] addresses T1, Anthranilate--CoA ligase (Pseudomonas aeruginosa (strain ATCC 15692 / DSM 22644 / CIP 104116 /JCM 14847 / LMG 12228 / 1C / PRS 101 / PAO1)) (UniProt Q9I4X3).
T1 sequence (whole entry): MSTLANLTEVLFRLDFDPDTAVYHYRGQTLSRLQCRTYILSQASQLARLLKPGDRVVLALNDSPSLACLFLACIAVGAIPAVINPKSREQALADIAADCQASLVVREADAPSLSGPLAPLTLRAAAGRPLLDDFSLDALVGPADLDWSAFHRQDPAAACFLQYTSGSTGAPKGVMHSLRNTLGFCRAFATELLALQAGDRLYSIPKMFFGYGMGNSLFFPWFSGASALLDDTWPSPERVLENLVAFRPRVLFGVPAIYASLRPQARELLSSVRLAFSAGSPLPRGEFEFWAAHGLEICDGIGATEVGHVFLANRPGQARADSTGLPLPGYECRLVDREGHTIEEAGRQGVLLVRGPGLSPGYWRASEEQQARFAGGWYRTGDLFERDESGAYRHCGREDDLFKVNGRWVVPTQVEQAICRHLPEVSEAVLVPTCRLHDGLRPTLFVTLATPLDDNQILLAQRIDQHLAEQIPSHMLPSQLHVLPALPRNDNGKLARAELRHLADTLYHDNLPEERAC
The assay can be described thus: Inhibition of pqsA fluorescence in Pseudomonas aeruginosa PAO1 transfected with GFP by measuring fluorescence intensity every 15 mins for 12 hrs by microtiter plate reader assay. To be noted: dose microM 1.25-20, time 12.0 hrs. A digest of the protocol:
(§1)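 PAO1-gfp, PAO1-lasB-gfp, PAO1-rhlA-gfp or PAO1-pqsA-gfp reporters were grown overnight in LB, then diluted in ABTGC medium to OD600 0.02, with compound at 1.25–20 μM. Controls were 0.1% DMSO and a blank. OD600 and GFP fluorescence (ex 485/em 535 nm) were read every 15 min for at least 12 h at 37 °C; triplicate.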

The target in assay [3] is 3-(3-hydroxydecanoyloxy)decanoate synthase (Pseudomonas aeruginosa (strain ATCC 15692 / PAO1 / 1C / PRS 101 / LMG12228)) (UniProt Q51559). The assay can be described thus: Inhibition of rhlA fluorescence in Pseudomonas aeruginosa PAO1 transfected with GFP by measuring fluorescence intensity every 15 mins for 12 hrs by microtiter plate reader assay. To be noted: dose microM 1.25-20, time 12.0 hrs. A digest of the protocol:
as §1

In assay [4] the test system is Pseudomonas aeruginosa PA14. The assay can be described thus: Inhibition of quorum sensing system PQS in Pseudomonas aeruginosa PA14 assessed as reduction in pyocyanin production measured after 48 hrs. To be noted: dose microM 1.25-20, time 48.0 hrs. A digest of the protocol: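 PA14 culture standardized to OD600 0.05 was diluted 100-fold in LB and grown 48 h at 37 °C with shaking, with compound at 1.25–20 μM. Cleared supernatant was extracted with chloroform (4:1), then back-extracted into 0.2 M HCl. A520 was read and normalized to final OD600.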

Assay [5] has as its system Pseudomonas aeruginosa PAO1. Nature of the assay: Inhibition of quorum sensing system rhl in Pseudomonas aeruginosa PAO1 assessed as reduction in rhamnolipid production by orcinol assay. To be noted: dose microM 1.25-20. A digest of the protocol:
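An overnight culture was diluted 1:100 into a defined minimal medium (0.6% glycerol, 25 μM FeSO4) with compound at 1.25–20 μM and grown 24 h at 37 °C with shaking. Supernatant was ether-extracted twice, dried, resuspended in water, and reacted with 0.19% orcinol in 50% H2SO4 at 80 °C for 30 min. A421 was read and normalized to OD600.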

Assay [6] concerns Pseudomonas aeruginosa PAO1. Nature of the assay: Inhibition of quorum sensing system las in Pseudomonas aeruginosa PAO1 assessed as reduction in elastase production at 1.25 to 20 uM after 24 hrs by BODIPY fluorophore based fluorescence assay. To be noted: dose microM 1.25-20, time 24.0 hrs. A digest of the protocol: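 PAO1 in LB at OD600 0.01 was incubated with compound (0–20 μM) for 24 h at 37 °C with shaking. The centrifuged supernatant was mixed with BODIPY FL-labelled DQ elastin substrate. Fluorescence (ex 490/em 520 nm) was read every 10 min for 5 h.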

Assay [7] deals with Pseudomonas aeruginosa. Nature of the assay: Binding affinity to […] overexpressed in Pseudomonas aeruginosa PAO1 assessed as inhibition of biofilm formation at 1.25 to 20 uM. To be noted: dose microM 1.25-20.
The subject of assay [8] is Pseudomonas aeruginosa PAO1. The assay can be described thus: Induction of iron chelation in Pseudomonas aeruginosa PAO1 assessed as increase in intracellular pyochelin level at 1.25 to 20 uM in presence of 50 uM FeCl3 by fluorescence microplate reader assay. The class given is cell-based. To be noted: dose microM 1.25-20. In outline: (§2)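 PAO1 overnight LB culture was diluted in ABTGC medium to OD600 0.02 ([…]), with compound at 0–20 μM, in medium containing 10 or 50 μM FeCl3. Plates were kept at 37 °C in a plate reader recording OD600, pyoverdine fluorescence (ex 400/em 447 nm) and pyochelin fluorescence (ex 350/em 430 nm). Triplicate.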

Assay [9] concerns Pseudomonas aeruginosa PAO1. The assay can be described thus: Induction of iron chelation in Pseudomonas aeruginosa PAO1 assessed as increase in intracellular pyoverdin level at 1.25 to 20 uM in presence of 50 uM FeCl3 by fluorescence microplate reader assay. To be noted: dose microM 1.25-20. Type of assay: cell-based. A digest of the protocol:
as §2

The subject of assay [10] is Pseudomonas aeruginosa PAO1. Nature of the assay: Induction of iron chelation in Pseudomonas aeruginosa PAO1 assessed as increase in intracellular pyochelin level at 1.25 to 20 uM in presence of 10 uM FeCl3 by fluorescence microplate reader assay. Type of assay: cell-based. To be noted: dose microM 1.25-20.
Assay [11] concerns Pseudomonas aeruginosa PAO1. Nature of the assay: Induction of iron chelation in Pseudomonas aeruginosa PAO1 assessed as increase in intracellular pyoverdin level in presence of 10 uM FeCl3 by fluorescence microplate reader assay. Type of assay: cell-based. To be noted: dose microM 1.25-20. In outline: as §2
The subject of assay [12] is Pseudomonas aeruginosa PAO1. The assay can be described thus: Induction of iron chelation in Pseudomonas aeruginosa PAO1 assessed as increase in iron deficiency by measuring change in total ferric ion concentration at 20 uM by inductively coupled plasma mass spectrometry (reference value: 1.91 +/- 0.8 uM).
For assay [13], the system named is Pseudomonas aeruginosa PAO1. Nature of the assay: Induction of iron chelation in Pseudomonas aeruginosa PAO1 assessed as increase in iron deficiency by measuring change in total ferric ion concentration at 5 uM by inductively coupled plasma mass spectrometry (reference value: 1.91 +/- 0.8 uM). A digest of the protocol:
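PAO1 (OD600 0.05) was diluted 1:100 into ABTGC medium and grown 24 h at 37 °C with shaking, with compound; DFP at 20 μM was the reference. Pellets were washed twice in HEPES and lysed with lysozyme in 50 mM HEPES plus sonication for 30 min. Lysates were digested with 1 M nitric acid, centrifuged, and analysed by ICP-MS. Mean ± SD, triplicate.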

Assay [14] has as its system Pseudomonas aeruginosa. Nature of the assay: Antibiofilm activity against Pseudomonas aeruginosa PAO1 assessed as inhibition of biofilm formation after 24 hrs by crystal violet staining based assay. To be noted: dose microM 1.25-20, time 24.0 hrs. Type of assay: functional, organism-based. In outline: (§3)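 PAO1 (OD600 0.05) was cultured in ABTGC medium at 37 °C for 24 h with compound (1.25–20 μM for the dose series). Wells were PBS-washed three times, methanol-fixed for 30 min, air-dried, and stained with 0.1% crystal violet for 30 min. Stain was solubilized in 33% acetic acid and read at 570 nm. Compound stocks were […]. Run in triplicate.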

For assay [15], the system named is Pseudomonas aeruginosa. Nature of the assay: Antibiofilm activity against Pseudomonas aeruginosa PAO1 assessed as reduction in biofilm mass at 1.25 uM after 24 hrs by microtiter plate assay relative to control. The class given is functional. The arrangement: scale not given: the % may be the effect or the level left. A digest of the protocol:
as §3

As to `CCCCCCC(=O)NCc1c(O)c(=O)cc(C)n1C`, in the assay on Pseudomonas aeruginosa [1], testing at 5 µM gave an inhibition of 43.7%. The inhibition entry (in assay [2]; in [3]; in [4]; in [5]; in the assay with Pseudomonas aeruginosa [14]) was “Dose-dependent effect” each time. Also, the inhibition result (in [6]; in the assay on Pseudomonas aeruginosa [7]) was “Active” each time. Also, the outcome in [8] and in [9] was inactive. The outcome in [10] was Active. The Activity result in assay [11] is “Dose-dependent effect”; in [12], 0.88 µM; in [13], 1.17 µM; in the assay with Pseudomonas aeruginosa [15], above 25%.
